Laboratory results as given in PMC3972499 (Scientific Reports, 2014).
“Also recorded” adds a separate entry of the source. Positions of bridges follow the written chain, without caps; N, C: chain ends. Residues, ends and D or L forms follow the SMILES beside them.

Assays:
[1] = tested on: m1.7-4 chimera (hNav1.7 with DII + DIII + DIV S3–S4 of hNav1.5); assay: Whole-cell patch clamp, HEK293 cells, chimera M1.7-4; type: cell-based, human; settings: read-out: estimated IC50, room temperature, data points mean ± S.E., 3–5 cells
[2] = tested on: m1.7-1 chimera (hNav1.7 with DII/S3–S4 of hNav1.5); assay: Whole-cell patch clamp, HEK293 cells, chimera M1.7-1; type: cell-based, human; settings: read-out: estimated IC50, room temperature, data points mean ± S.E., 3–5 cells
[3] = tested on: m1.5-2 chimera (hNav1.5 with DIII/S3–S4 of hNav1.7); assay: Whole-cell patch clamp, HEK293 cells, chimera M1.5-2; type: cell-based, human; settings: read-out: estimated IC50, room temperature, data points mean ± S.E., 3–5 cells
[4] = tested on: hNav1.7 chimeras with S3–S4 fragments replaced by those from hNav1.5; assay: Gain-of-function assay, whole-cell patch clamp, hNav1.7 chimeras; type: cell-based, human; settings: 1 μM, HEK293
[5] = tested on: hNav1.5 chimeras with S3–S4 fragments replaced by those from hNav1.7; assay: Loss-of-function assay, whole-cell patch clamp, hNav1.5 chimeras; type: cell-based, human; settings: 1 μM, HEK293
WT-rNav1.3 = assay: Whole-cell patch clamp, WT-rNav1.3; type: cell-based; settings: 50 μM SSCM-1
Summary of the method: (§1)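 Whole-cell recording at room temperature. Peptide stock was 1 mM in double-distilled water, stored in aliquots at −20°C, then diluted to the stated test concentration.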

[6] = tested on: TTX-R currents expressed on DRG cells; assay: Whole-cell patch clamp, TTX-R currents on DRG cells; type: cell-based; settings: 10 μM SSCM-1, containing 200 μM TTX
wild type hNav1.5 = wild type hNav1.5 (Homo sapiens, UniProt Q14524); assay: Whole-cell patch clamp, HEK293 cells, wild type hNav1.5; type: cell-based
wild type hNav1.5, sequence (Q14524 whole entry): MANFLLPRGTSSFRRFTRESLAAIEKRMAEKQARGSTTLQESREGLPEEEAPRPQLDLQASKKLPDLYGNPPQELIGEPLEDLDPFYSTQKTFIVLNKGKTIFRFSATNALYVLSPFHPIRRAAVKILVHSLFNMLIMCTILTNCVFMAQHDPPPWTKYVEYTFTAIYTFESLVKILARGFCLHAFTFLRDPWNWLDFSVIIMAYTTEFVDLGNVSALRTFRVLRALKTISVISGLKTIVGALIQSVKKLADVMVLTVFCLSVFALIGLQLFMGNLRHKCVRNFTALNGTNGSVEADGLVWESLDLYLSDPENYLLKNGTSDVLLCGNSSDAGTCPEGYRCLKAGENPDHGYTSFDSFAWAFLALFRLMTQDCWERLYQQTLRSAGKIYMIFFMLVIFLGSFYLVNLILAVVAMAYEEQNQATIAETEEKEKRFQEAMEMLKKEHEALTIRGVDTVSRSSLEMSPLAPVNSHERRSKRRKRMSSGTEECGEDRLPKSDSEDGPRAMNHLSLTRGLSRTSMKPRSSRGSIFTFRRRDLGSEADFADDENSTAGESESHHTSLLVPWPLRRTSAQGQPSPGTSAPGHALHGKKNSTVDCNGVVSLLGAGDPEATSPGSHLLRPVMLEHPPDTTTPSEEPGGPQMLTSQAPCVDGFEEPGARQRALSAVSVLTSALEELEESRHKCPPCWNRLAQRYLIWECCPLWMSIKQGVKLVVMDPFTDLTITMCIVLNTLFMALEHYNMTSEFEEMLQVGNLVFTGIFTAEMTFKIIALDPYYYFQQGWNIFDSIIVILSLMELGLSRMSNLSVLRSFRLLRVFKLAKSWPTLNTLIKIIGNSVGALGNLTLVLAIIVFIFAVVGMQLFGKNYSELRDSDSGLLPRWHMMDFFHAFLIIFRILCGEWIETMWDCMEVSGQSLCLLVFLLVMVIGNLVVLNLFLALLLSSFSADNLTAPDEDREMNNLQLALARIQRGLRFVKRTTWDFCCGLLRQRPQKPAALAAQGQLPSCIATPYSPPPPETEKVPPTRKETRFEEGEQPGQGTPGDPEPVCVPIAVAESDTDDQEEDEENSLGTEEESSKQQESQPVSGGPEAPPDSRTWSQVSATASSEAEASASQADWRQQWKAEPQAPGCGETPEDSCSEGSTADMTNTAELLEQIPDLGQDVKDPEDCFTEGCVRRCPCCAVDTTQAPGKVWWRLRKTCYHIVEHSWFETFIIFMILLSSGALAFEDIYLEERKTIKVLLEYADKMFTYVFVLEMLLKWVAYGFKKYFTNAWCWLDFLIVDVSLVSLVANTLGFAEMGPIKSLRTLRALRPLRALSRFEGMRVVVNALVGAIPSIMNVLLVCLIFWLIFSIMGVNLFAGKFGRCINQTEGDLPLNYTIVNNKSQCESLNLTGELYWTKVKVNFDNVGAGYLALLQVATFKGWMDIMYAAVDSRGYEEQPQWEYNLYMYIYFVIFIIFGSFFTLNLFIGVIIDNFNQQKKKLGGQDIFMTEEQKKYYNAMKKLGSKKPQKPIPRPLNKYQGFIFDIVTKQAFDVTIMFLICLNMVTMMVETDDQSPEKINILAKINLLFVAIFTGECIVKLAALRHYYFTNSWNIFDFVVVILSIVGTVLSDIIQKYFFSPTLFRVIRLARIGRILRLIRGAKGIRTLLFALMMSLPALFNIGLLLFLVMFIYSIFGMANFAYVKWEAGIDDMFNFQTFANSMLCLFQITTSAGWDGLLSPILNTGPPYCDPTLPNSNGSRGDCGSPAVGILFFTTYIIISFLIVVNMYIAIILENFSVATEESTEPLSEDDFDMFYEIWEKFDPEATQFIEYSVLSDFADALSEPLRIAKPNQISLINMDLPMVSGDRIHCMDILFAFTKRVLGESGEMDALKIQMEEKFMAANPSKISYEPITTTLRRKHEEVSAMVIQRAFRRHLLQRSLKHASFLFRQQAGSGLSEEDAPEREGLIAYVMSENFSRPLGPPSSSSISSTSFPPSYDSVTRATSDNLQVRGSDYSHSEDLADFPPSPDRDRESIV
Summary of the method: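 HEK293 cells expressing hNav1.5, grown in DMEM with 10% FBS (5% CO2, 37°C). Pipette solution: 140 mM CsF, 10 mM NaCl, 1 mM EGTA, 10 mM HEPES, pH 7.3. Bath solution: 140 mM NaCl, 3 mM KCl, 1 mM MgCl2, 1 mM CaCl2, 10 mM HEPES, pH 7.3. Run at room temperature. Peptide stock 1 mM in ddH2O. Concentration–response curves used points as mean ± S.E. from 3–5 cells.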

[7] = tested on: M1.5-5 chimera (hNav1.5 with DII/S3–S4 of rNav1.4); assay: Loss-of-function assay, whole-cell patch clamp, chimera M1.5-5; type: cell-based; settings: 50 μM SSCM-1
[8] = tested on: M1.4-1 chimera (rNav1.4 with DII/S3–S4 of hNav1.5); assay: Gain-of-function assay, whole-cell patch clamp, chimera M1.4-1; type: cell-based
WT-rNav1.4 = assay: Whole-cell patch clamp, WT-rNav1.4; type: cell-based; settings: 50 μM SSCM-1
Summary of the method: as §1

Row | SMILES | IC50 [1] [nM] | IC50 [2] [nM] | IC50 [3] [nM] | Sensitivity to JZTX-III of hNav1.7 chimeras [4] | Sensitivity to JZTX-III inhibition of hNav1.5 chimeras [5] | inhibitory effect on rNav1.3 currents, in words (WT-rNav1.3) | inhibition of TTX-R currents, in words [6] | IC50 (wild type hNav1.5) [nM] | inhibition at 10 µM (wild type hNav1.5; HEK293, read-out: inhibition of wild type hNav1.5 currents) [%] | inhibition of chimera M1.5-5 currents [7] | inhibition of chimera M1.4-1 currents ([8]; 50 μM SSCM-1) [%] | inhibitory effect on chimeric rNav1.4 (M1.4-1) currents, in words ([8]; gain-of-function) | inhibitory effect on rNav1.4 currents, in words (WT-rNav1.4)
1 | CC(C)[C@H](NC(=O)[C@H](C)NC(=O)[C@@H]1CSSC[C@@H]2NC(=O)[C@@H]3CCCN3C(=O)[C@@H]3CCCN3C(=O)[C@H](CCCCN)NC(=O)CNC(=O)[C@H](CCCNC(=N)N)NC(=O)CNC(=O)[C@@H]3CSSC[C@H](NC(=O)[C@H](C)NC(=O)[C@H](Cc4ccc(O)cc4)NC(=O)CNC(=O)[C@H](CCCCN)NC(=O)[C@H](CSSC[C@H](NC(=O)[C@H](CCC(=O)O)NC(=O)CNC(=O)[C@@H](N)CC(=O)O)C(=O)NCC(=O)NCC(=O)N[C@@H](Cc4ccccc4)C(=O)N[C@@H](Cc4c[nH]c5ccccc45)C(=O)N[C@@H](Cc4c[nH]c5ccccc45)C(=O)N[C@@H](CCCCN)C(=O)N3)NC2=O)C(=O)N[C@@H](CO)C(=O)N[C@@H](CCCCN)C(=O)N[C@@H]([C@@H](C)O)C(=O)N[C@@H](Cc2c[nH]c3ccccc23)C(=O)NCC(=O)N[C@@H](Cc2c[nH]c3ccccc23)C(=O)N1)C(=O)N[C@@H](CCC(=O)O)C(=O)N[C@@H](C)C(=O)N1CCC[C@H]1C(=O)O [JZTX-III, jingzhaotoxin-III] (H-DGECGGFWWKCGRGKPPCCKGYACSKTWGWCAVEAP-OH; disulfide 4-19, 11-24, 18-31; N-terminus and C-terminus assumed) | 476 | 736 | 1050 | gained partial sensitivity to JZTX-III | lost its sensitivity to JZTX-III inhibition | – | – | – | – | – | – | – | –
2 | CC[C@H](C)[C@H](NC(=O)CNC(=O)[C@@H](NC(=O)[C@H](CCCNC(=N)N)NC(=O)[C@@H](NC(=O)[C@H](CO)NC(=O)[C@H](CC(N)=O)NC(=O)[C@H](CCCCN)NC(=O)[C@H](Cc1ccc(O)cc1)NC(=O)[C@H](CCCCN)NC(=O)[C@@H](N)CCSC)[C@@H](C)O)C(C)C)C(=O)N[C@@H](CC(=O)O)C(=O)N[C@H](C(=O)NCC(=O)N[C@@H](CO)C(=O)N[C@H](C(=O)N[C@@H](CCC(=O)O)C(=O)N[C@@H](CC(C)C)C(=O)N[C@@H](CCC(=O)O)C(=O)N[C@@H](CC(C)C)C(=O)N[C@@H](CCC(N)=O)C(=O)N[C@@H](CCSC)C(=O)N[C@@H](CC(N)=O)C(=O)N[C@@H](CCCNC(=N)N)C(=O)N[C@@H](CCCNC(=N)N)C(=O)N[C@@H](Cc1ccc(O)cc1)C(=O)O)[C@@H](C)CC)[C@@H](C)O [SSCM-1, Screened-Sodium-Channel-Interacting peptide-1] (H-MKYKNSTRVGIDTGSIELELQMNRRY-OH) | – | – | – | – | – | subtle inhibitory activity; also recorded: almost no detectable inhibitory effect | subtle inhibitory activity; also recorded: could not inhibit TTX-R currents | ~2880 | > 90 | about 15% | 15 | a detectable inhibitory effect | subtle inhibitory activity; also recorded: almost no detectable inhibitory effect
